The source made the active and inactive calls. The calls are words filed in the database; no cut-off is given here.
Tests used:
[1] = system: J774.A1; assay: Antiinflammatory activity in mouse J774A.1 cells assessed as inhibition of lipopolysaccharide-induced TNFalpha production pretreated for 2 hrs at 10 uM before LPS challenge; type: functional
Method in brief: (§1)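 J774A.1 macrophages pretreated 2 h with test agent at 10 μM or vehicle, then stimulated with LPS 0.5 μg/ml for 24 h. Media collected and centrifuged (14,000 rpm, 5 min); TNF-α and IL-6 quantified by mouse ELISA kits. Total protein of viable cell pellets measured by Bio-Rad protein assay. Results expressed as percent of LPS control.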

[2] = system: J774.A1; assay: Antiinflammatory activity in mouse J774A.1 cells assessed as inhibition of lipopolysaccharide-induced IL6 production pretreated for 2 hrs at 10 uM before LPS challenge; type: functional, cell-based; method in brief: as §1

| Compound | Activity [1] | Activity [2] |
| --- | --- | --- |
| COc1cc(/C=C/C(=O)/C=C/c2ccc(O)c(OC)c2)ccc1O | Active | Active |
| O=C1/C(=C/c2cccs2)CC/C1=C\c1cccs1 | Active |  |
| COc1cc(/C=C2\CCC/C(=C\c3ccc(OC4CCCCO4)c(OC)c3)C2=O)ccc1OC1CCCCO1 (stereo not drawn) | Active |  |
| CN(C)CCCOc1ccc(/C=C2\CC/C(=C\c3ccc(OCCCN(C)C)cc3)C2=O)cc1 | Active | Active |
| CN(C)c1ccc(/C=C/C(=O)/C=C/c2ccc(N(C)C)cc2)cc1 | Active | Active |
| COc1cc(/C=C2\CCC/C(=C\c3ccc(O)c(OC)c3)C2=O)ccc1O | Active | Active |
| CN(C)c1ccc(/C=C2\CC/C(=C\c3ccc(N(C)C)cc3)C2=O)cc1 | Active | Active |
| COc1cc(/C=C/C(=O)CC(=O)/C=C/c2ccc(O)c(OC)c2)ccc1O | Active |  |
| C=CCOc1ccc(/C=C2\CCC/C(=C\c3ccc(OCC=C)cc3)C2=O)cc1 | Active |  |
| Cc1ccc(/C=C2\CC/C(=C\c3ccc(C)s3)C2=O)s1 | Active |  |
| O=C(/C=C/c1ccc(OC2CCCCO2)cc1)/C=C/c1ccc(OC2CCCCO2)cc1 (stereo not drawn) | Active |  |
| C=CCOc1ccc(/C=C/C(=O)/C=C/c2ccc(OCC=C)cc2)cc1 | Active |  |
| COc1cc(/C=C2\CC/C(=C\c3ccc(OC4CCCCO4)c(OC)c3)C2=O)ccc1OC1CCCCO1 (stereo not drawn) | Active |  |
| COc1cc(/C=C2\CC/C(=C\c3ccc(O)c(OC)c3)C2=O)ccc1O | Active | Active |
| O=C1/C(=C/c2ccc(Br)o2)CCC/C1=C\c1ccc(Br)o1 | Active |  |
| CN(C)c1ccc(/C=C2\CCC/C(=C\c3ccc(N(C)C)cc3)C2=O)cc1 | Active | Active |
